Assay results taken from ChEMBL document CHEMBL1129682, “(S)-(-)-4-[4-[2-(isochroman-1-yl)ethyl]-piperazin-1-yl] benzenesulfonamide, a selective dopamine D4 antagonist” (J Med Chem, 1996).

Key:
[1] = molecular target: T1, 5-hydroxytryptamine receptor 1A (Rattus norvegicus, UniProt P19327); assay: Binding affinity of [3H]-8-OH-DPAT towards 5-hydroxytryptamine 1A receptor in cloned mammalian receptor expressed in cultured cells or from rat whole brain.; assay type: cell-based
T1 sequence (P19327 whole entry): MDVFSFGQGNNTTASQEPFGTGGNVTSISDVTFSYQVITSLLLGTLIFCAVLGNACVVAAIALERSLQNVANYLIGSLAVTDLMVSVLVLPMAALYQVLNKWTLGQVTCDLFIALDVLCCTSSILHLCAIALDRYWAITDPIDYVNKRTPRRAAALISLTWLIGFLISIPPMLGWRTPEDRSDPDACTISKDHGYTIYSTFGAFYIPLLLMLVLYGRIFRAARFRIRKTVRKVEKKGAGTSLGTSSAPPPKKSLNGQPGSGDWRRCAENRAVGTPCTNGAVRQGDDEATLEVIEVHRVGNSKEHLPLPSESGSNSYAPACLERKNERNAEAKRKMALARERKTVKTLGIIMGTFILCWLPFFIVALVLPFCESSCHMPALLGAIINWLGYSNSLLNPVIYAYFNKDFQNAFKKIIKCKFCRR
Outline: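 Radioligand displacement with [3H]-8-OH-DPAT on membranes from cloned mammalian 5-HT1A receptor expressed in cultured cells.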

D(4) dopamine receptor = molecular target: T2, D(4) dopamine receptor (Rattus norvegicus, UniProt P30729); assay: Binding affinity of [3H]spiperone towards Dopamine receptor D4 expressed in cultured cells or from rat whole brain.; assay type: cell-based
T2 sequence (P30729 whole entry): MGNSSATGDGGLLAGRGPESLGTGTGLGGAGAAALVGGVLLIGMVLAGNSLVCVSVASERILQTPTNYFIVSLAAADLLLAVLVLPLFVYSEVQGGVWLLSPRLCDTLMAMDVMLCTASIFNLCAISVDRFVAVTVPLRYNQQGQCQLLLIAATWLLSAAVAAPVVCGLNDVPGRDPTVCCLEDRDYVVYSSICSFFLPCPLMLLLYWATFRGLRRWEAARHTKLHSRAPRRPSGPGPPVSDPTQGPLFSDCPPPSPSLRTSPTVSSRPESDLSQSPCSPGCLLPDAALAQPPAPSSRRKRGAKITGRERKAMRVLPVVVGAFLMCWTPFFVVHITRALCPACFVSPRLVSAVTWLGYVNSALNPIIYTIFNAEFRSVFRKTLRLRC

[2] = molecular target: T3, Adrenergic receptor alpha-2 (Rattus norvegicus, UniProt P22086+P19328+P22909); assay: […] against binding of [3H]clonidine to cloned mammalian Alpha-2 adrenergic receptor expressed in cultured cells or from rat whole brain
T3 sequence (P22086 whole entry): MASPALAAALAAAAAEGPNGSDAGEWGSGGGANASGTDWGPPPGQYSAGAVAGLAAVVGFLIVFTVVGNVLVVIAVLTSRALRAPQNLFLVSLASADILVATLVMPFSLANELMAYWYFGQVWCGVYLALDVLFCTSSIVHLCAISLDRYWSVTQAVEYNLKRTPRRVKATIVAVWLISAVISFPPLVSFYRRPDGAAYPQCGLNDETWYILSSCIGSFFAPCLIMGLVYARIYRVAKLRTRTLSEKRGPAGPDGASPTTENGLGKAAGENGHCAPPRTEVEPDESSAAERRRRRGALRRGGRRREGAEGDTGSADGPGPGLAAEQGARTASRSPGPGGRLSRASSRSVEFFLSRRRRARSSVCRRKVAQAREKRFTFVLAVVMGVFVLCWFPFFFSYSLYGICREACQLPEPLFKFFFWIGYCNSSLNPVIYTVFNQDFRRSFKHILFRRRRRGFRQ
T3 sequence (P19328 whole entry): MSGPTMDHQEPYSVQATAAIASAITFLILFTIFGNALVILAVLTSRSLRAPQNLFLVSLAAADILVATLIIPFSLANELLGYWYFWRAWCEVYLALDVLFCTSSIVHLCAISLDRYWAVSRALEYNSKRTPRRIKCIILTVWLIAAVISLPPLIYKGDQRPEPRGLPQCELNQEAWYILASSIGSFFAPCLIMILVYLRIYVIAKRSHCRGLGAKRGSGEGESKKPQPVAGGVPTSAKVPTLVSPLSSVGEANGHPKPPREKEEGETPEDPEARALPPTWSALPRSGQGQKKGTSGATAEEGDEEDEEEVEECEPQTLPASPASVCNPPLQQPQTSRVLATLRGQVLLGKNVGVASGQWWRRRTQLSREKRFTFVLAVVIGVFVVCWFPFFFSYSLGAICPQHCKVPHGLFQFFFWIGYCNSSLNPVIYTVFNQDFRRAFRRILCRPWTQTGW
T3 sequence (P22909 whole entry): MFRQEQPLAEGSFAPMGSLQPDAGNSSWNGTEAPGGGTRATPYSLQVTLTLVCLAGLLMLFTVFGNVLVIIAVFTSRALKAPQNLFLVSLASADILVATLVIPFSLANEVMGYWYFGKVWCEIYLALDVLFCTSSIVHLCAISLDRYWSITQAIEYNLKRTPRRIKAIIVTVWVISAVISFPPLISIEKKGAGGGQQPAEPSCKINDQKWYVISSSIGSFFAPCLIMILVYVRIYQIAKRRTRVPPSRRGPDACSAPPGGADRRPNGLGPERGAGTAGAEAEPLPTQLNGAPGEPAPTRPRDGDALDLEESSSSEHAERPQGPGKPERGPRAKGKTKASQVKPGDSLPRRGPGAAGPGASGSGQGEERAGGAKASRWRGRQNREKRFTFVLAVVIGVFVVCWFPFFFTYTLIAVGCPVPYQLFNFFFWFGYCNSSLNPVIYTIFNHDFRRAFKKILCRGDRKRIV

D(3) dopamine receptor = D(3) dopamine receptor (Rattus norvegicus, UniProt P19020); assay: Binding affinity of [3H]spiperone towards Dopamine receptor D3 in cloned mammalian receptor expressed in cultured cells or from rat whole brain.; assay type: cell-based
Outline: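 Radioligand displacement on membranes from cloned mammalian receptors expressed in cultured cells. D1 used [3H]SCH23390 and D3 used [3H]spiperone.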

D(2) dopamine receptor [3] = molecular target: T4, D(2) dopamine receptor (Rattus norvegicus, UniProt P61169); assay: Binding affinity of [3H]U-86170 towards Dopamine receptor D2 in cloned mammalian receptor expressed in cultured cells or from rat whole brain; assay type: cell-based
[4] = molecular target: Serotonin 2 (5-HT2) receptor (Rattus norvegicus, UniProt P30994+P08909+P14842); assay: Binding affinity of [3H]ketanserin towards 5-hydroxytryptamine 2 receptor in cloned mammalian receptor expressed in cultured cells or from rat whole brain.; assay type: cell-based
[5] = molecular target: T5, Adrenergic receptor alpha-1 (Rattus norvegicus, UniProt P15823+P23944+P43140); assay: (§1) […] against binding of [3H]prazosin to cloned mammalian Alpha-1 adrenergic receptor expressed in cultured cells or from rat whole brain […]; assay type: cell-based
T5 sequence (P15823 whole entry): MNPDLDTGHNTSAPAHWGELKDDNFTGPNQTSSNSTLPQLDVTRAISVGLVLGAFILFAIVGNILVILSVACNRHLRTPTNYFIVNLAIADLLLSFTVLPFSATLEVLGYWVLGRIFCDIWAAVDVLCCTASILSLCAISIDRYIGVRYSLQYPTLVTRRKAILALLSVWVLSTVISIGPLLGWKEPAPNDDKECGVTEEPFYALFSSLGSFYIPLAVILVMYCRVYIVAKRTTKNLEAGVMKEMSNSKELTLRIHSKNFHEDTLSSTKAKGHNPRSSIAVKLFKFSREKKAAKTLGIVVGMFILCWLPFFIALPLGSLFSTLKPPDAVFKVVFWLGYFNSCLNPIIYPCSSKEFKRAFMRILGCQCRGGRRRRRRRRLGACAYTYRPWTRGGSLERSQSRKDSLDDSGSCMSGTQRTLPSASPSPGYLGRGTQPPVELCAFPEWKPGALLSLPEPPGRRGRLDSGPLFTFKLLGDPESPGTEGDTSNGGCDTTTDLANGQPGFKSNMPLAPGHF
T5 sequence (P23944 whole entry): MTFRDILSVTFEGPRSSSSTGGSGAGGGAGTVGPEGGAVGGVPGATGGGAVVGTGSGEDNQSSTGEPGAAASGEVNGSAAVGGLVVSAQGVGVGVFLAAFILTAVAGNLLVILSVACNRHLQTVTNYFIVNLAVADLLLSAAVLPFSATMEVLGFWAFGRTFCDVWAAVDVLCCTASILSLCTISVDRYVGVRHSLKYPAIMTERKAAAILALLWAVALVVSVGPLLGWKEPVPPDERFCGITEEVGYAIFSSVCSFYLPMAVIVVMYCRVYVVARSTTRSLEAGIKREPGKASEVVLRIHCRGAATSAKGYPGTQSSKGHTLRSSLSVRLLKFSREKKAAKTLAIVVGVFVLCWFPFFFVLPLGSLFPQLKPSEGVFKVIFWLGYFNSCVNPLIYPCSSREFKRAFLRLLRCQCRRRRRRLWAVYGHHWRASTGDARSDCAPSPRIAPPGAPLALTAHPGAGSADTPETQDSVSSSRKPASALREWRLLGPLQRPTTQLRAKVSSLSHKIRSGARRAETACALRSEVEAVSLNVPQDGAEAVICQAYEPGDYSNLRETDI
T5 sequence (P43140 whole entry): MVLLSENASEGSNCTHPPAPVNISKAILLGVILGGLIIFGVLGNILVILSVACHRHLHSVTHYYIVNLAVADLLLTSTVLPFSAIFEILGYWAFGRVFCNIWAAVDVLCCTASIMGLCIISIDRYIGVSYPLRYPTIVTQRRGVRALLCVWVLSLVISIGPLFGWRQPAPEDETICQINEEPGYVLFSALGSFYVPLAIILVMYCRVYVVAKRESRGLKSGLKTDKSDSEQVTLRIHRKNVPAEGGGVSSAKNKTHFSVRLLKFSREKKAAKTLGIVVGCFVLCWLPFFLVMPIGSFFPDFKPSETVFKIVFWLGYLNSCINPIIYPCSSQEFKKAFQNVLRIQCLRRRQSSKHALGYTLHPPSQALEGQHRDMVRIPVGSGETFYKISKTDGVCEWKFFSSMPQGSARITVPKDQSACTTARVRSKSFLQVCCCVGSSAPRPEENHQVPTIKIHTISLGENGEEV

D(1A) dopamine receptor = D(1A) dopamine receptor (Rattus norvegicus, UniProt P18901); assay: Binding affinity of [3H]SCH-23,390 towards Dopamine receptor D1 in cloned mammalian receptor expressed in cultured cells or from rat whole brain.; assay type: cell-based
[6] = molecular target: Adrenergic receptor alpha-2 (Rattus norvegicus) (UniProt P22086+P19328+P22909); assay: […] against binding of [3H]clonidine to cloned mammalian Alpha-2 adrenergic receptor expressed in cultured cells or from rat whole brain at 1 uM
[7] = molecular target: Adrenergic receptor alpha-1 (Rattus norvegicus) (UniProt P15823+P23944+P43140); assay: as §1; assay type: cell-based
D(2) dopamine receptor [8] = molecular target: T4, D(2) dopamine receptor; assay: Binding affinity to rat Dopamine receptor D2 expressed in CHO cells was determined using [3H]U-86170 as radioligand
Translocator protein [9] = molecular target: Translocator protein (Mus musculus, UniProt P50637); assay: Displacement of [3H]PK11195 binding from peripheral benzodiazepine receptor in MA-10 mouse tumor Leydig cells; assay type: cell-based
Translocator protein [10] = molecular target: Translocator protein (Rattus norvegicus, UniProt P16257); assay: Displacement of [3H]PK11195 binding from peripheral benzodiazepine receptor in C6 rat glioma cell line; assay type: cell-based
Chain of Translocator protein (Rattus norvegicus, UniProt P16257) (P16257 whole entry, looked up): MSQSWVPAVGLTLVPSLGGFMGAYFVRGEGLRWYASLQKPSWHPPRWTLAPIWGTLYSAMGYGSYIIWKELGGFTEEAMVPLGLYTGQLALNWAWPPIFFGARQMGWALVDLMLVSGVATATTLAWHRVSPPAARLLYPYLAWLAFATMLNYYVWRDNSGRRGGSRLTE

Chain of D(1A) dopamine receptor (P18901 whole entry): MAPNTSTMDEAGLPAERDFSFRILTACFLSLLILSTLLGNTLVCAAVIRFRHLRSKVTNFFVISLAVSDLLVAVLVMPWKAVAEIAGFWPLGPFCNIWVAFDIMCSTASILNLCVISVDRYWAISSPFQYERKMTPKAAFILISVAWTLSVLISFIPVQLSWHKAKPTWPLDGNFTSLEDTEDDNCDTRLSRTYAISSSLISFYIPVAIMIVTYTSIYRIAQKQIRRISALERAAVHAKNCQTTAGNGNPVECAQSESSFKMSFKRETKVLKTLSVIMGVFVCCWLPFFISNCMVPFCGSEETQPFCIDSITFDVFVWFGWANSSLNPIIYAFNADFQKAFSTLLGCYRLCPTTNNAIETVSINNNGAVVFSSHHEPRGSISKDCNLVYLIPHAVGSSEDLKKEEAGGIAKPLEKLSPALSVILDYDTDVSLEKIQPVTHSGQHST
Chain of D(3) dopamine receptor (P19020 whole entry): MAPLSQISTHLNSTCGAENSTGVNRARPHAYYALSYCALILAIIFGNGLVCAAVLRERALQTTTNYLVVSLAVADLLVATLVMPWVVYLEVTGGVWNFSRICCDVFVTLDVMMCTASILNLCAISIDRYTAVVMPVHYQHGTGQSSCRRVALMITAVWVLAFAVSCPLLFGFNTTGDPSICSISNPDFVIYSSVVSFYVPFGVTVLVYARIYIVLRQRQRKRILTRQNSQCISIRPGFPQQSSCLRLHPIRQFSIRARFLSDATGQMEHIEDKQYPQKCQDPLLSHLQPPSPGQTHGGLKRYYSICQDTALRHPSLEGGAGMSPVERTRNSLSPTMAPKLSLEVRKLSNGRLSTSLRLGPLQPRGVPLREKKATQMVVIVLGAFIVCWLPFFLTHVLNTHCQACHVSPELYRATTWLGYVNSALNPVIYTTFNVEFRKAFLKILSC
T4 sequence (P61169 whole entry): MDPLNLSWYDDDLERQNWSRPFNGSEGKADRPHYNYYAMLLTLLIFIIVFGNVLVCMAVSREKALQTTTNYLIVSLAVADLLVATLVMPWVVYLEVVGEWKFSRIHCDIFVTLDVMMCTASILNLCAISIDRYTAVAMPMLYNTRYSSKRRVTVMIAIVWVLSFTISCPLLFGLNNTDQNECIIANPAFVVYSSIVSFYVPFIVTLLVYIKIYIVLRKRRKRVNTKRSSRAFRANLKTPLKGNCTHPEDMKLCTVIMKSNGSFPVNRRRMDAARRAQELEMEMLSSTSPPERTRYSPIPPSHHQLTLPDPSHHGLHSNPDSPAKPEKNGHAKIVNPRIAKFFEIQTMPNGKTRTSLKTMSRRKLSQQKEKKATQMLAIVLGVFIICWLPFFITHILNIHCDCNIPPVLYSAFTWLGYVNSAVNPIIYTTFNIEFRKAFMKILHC
Chain of Translocator protein (Mus musculus, UniProt P50637) (P50637 whole entry, looked up): as the sequence (P16257 whole entry, looked up) above, with S2P, Q3E, I67V, E77D, V110A, M113L, M149V, T168P counted along it

Row | SMILES | Ki [1] [µM] | Ki (D(4) dopamine receptor) [µM] | Ki [2] [µM] | Ki (D(3) dopamine receptor) [µM] | Ki (D(2) dopamine receptor [3]) [µM] | Ki [4] [µM] | Ki [5] [µM] | Ki (D(1A) dopamine receptor) [µM] | inhibition [6] [%] | inhibition [7] [%] | Ki (D(2) dopamine receptor [8]) [µM] | IC50 (Translocator protein [9]) [µM] | IC50 (Translocator protein [10]) [µM]
1 | NS(=O)(=O)c1ccc(N2CCN(CC[C@@H]3OCCc4ccccc43)CC2)cc1 [SONEPIPRAZOLE] | > 3.7 | 0.0072 | > 2.6 | 5.8 | > 4.3 | > 1.8 | > 4.9 |  |  |  |  |  | 
2 | COc1ccc(N2CCN(CC[C@H]3OCCc4ccccc43)CC2)cc1 | > 1.6 | 0.025 |  | 0.22 | > 1.8 | 0.03 |  | > 2.4 | 0 | 36 |  |  | 
3 | COc1ccc(N2CCN(CCC3OCCc4ccccc43)CC2)cc1 (stereo unspecified) | 1.1 | 0.0014 | 1.8 | 1.2 | 1.1 | 0.076 | 1.28 | > 2.4 |  |  |  |  | 
4 | Fc1ccc(N2CCN(CCC3OCCc4ccccc43)CC2)cc1 (stereo unspecified) | 0.12 | 0.003 | 0.14 | 0.24 | 0.16 | 0.0058 | 0.038 | 0.41 |  |  |  |  | 
5 | Cc1ccc2c(c1)C(N1CCN(C)CC1)=Nc1cccnc1N2 |  | 0.021 |  |  |  |  |  |  |  |  |  |  | 
6 | NS(=O)(=O)c1ccc(N2CCN(CC[C@H]3OCCc4ccccc43)CC2)cc1 | 2.4 | 0.1 |  | 2.9 | 5.6 |  |  |  | 15 | 41 |  |  | 
7 | COc1cc2c(cc1OC)C(CCN1CCN(c3ccc(F)cc3)CC1)OCC2 (stereo unspecified) | 0.093 | 0.024 |  |  | 0.4 | 0.0021 |  | 0.026 | 75 | 100 |  |  | 
8 | COc1ccc(N2CCN(CC[C@@H]3OCCc4ccccc43)CC2)cc1 | 0.49 | 0.0022 |  | 1.3 |  | 0.028 |  | > 2.4 | 9 | 20 | 0.79 |  | 
9 | CN1C(=O)CN=C(c2ccc(Cl)cc2)c2cc(Cl)ccc21 [RO-54864] |  |  |  |  |  |  |  |  |  |  |  | 0.01 | 
10 | CCCCCCN(CCCCCC)C(=O)Cc1c(-c2ccc(F)cc2)[nH]c2ccccc12 |  |  |  |  |  |  |  |  |  |  |  | 0.01 | 0.01
